This note sets out measurements from ChEMBL document CHEMBL1140717, “Acridine-based agents with topoisomerase II activity inhibit pancreatic cancer cell proliferation and induce apoptosis” (J Med Chem, 2008).

The subject of assay [1] is BXPC-3. Kind of assay: Cell cycle arrest in human BXPC3 cells assessed as accumulation at S phase at 15 uM after 36 hrs. It is filed as functional. In a few lines:
(§1)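 Cells grown in DMEM with 10% fetal calf serum and L-glutamine, then exposed to diluent or compound at 15 µM final for 36 h. Fixed in 50% ethanol, rehydrated, RNase-treated and stained with 50 µg/mL propidium iodide in 0.1% sodium citrate. Flow cytometry (≥20 000 events per sample) gave the percentage of cells in G1, S and G2/M.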

Assay [2] in a line: Cell cycle arrest in human SU86.86 cells assessed as accumulation at S phase at 15 uM after 36 hrs. It is filed as functional, cell-based. The settings on record: SU.86.86. In outline:
as §1

In assay [3] the test system is MIA PaCa-2. Kind of assay: Induction of apoptosis in human MiaPaCa2 cells at 25 uM after 48 hrs. It is filed as functional.
The test system of assay [4] is MIA PaCa-2. Kind of assay: Growth inhibition of human MiaPaCa2 cells after 72 hrs by MTT assay. Type of assay: functional, cell-based. The conditions noted are these: MIA PaCa-2, 72 h. In a few lines: (§2)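 Cells maintained in DMEM with 10% fetal calf serum plus L-glutamine, then exposed over 72 h to a range of compound concentrations. Viability read by MTT; percent growth inhibition determined and IC50 estimated from the MTT data.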

For assay [5], the system named is MIA PaCa-2. The experiment in a line: Cell cycle arrest in human MiaPaCa2 cells assessed as accumulation at G2/M phase at 15 uM after 36 hrs. Type of assay: functional. In outline:
as §1

Assay [6] in a line: Cell cycle arrest in human SU86.86 cells assessed as accumulation at G2/M phase at 15 uM after 36 hrs. Type of assay: functional, cell-based. The conditions noted are these: SU.86.86. In outline: as §1
Assay [7] relates to BXPC-3. The experiment in a line: Cell cycle arrest in human BXPC3 cells assessed as accumulation at G2/M phase at 15 uM after 36 hrs. It is filed as functional. In outline: as §1
Assay [8] deals with MIA PaCa-2. The experiment in a line: Cell cycle arrest in human MiaPaCa2 cells assessed as accumulation at G1 phase at 15 uM after 36 hrs. It is filed as functional. In outline:
as §1

Assay [9] in a line: Growth inhibition of human SU86.86 cells after 72 hrs by MTT assay. Type of assay: functional, cell-based. The settings on record: SU.86.86, 72 h. In outline:
as §2

For assay [10], the system named is BXPC-3. The experiment in a line: Growth inhibition of human BXPC3 cells after 72 hrs by MTT assay. Type of assay: functional, cell-based. The settings on record: BXPC-3, 72 h. In outline: as §2
The test system of assay [11] is SU.86.86. Kind of assay: Induction of apoptosis in human SU86.86 cells at 25 uM after 48 hrs. Type of assay: functional.
Assay [12] concerns MIA PaCa-2. Kind of assay: Cell cycle arrest in human MiaPaCa2 cells assessed as accumulation at S phase at 15 uM after 36 hrs. It is filed as functional. In outline: as §1
A short description of assay [13]: Cell cycle arrest in human SU86.86 cells assessed as accumulation at G1 phase at 15 uM after 36 hrs. Type of assay: functional, cell-based. The settings on record: SU.86.86. In outline: as §1
Assay [14] concerns BXPC-3. The experiment in a line: Induction of apoptosis in human BXPC3 cells at 25 uM after 48 hrs. It is filed as functional. In outline: (§3)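 BXPC-3 cells exposed to diluent or compound for 48 h, then collected and nuclei stained with Hoechst. Three hundred nuclei per field scored as apoptotic when the nucleus was fragmented into multiple discrete fragments; result expressed as percentage of cells in apoptosis.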

Assay [15] has as its system BXPC-3. Kind of assay: Cell cycle arrest in human BXPC3 cells assessed as accumulation at G1 phase at 15 uM after 36 hrs. It is filed as functional. In a few lines: as §1
Assay [16] relates to BXPC-3. The experiment in a line: Induction of apoptosis in human BXPC3 cells 50 uM after 48 hrs. Type of assay: functional. In a few lines: as §3
Assay [17] relates to MIA PaCa-2. The experiment in a line: Induction of apoptosis in human MiaPaCa2 cells at 50 uM after 48 hrs. Type of assay: functional.
Assay [18] relates to SU.86.86. Kind of assay: Induction of apoptosis in human SU86.86 cells 50 uM after 48 hrs. Type of assay: functional.
Assay [19] has as its system BXPC-3. Kind of assay: Induction of apoptosis in human BXPC3 cells at 15 uM after 48 hrs. It is filed as functional. In outline:
as §3

For assay [20], the system named is SU.86.86. The experiment in a line: Induction of apoptosis in human SU86.86 cells at 15 uM after 48 hrs. Type of assay: functional.
Assay [21] deals with MIA PaCa-2. The experiment in a line: Induction of apoptosis in human MiaPaCa2 cells at 15 uM after 48 hrs. It is filed as functional.

Turning to `CN1CCN(C(=O)c2ccc3c(NC4CCN(Cc5ccccc5)CC4)c4ccccc4nc3c2)CC1`, the Activity is 16% in [1]; 29% in assay [2]; 36% in assay [3]; 20% in [5]; 18% in [6]; 7% in assay [7]. The Activity in [8] is 28%; in [11], 30%; in assay [12], 52%; in assay [13] it was 53%; in assay [14] it was 52%; in assay [15], 77%. Also, the IC50 in [4] is 1 µM; in [9], 6 µM; in assay [10], 7 µM.
In the case of `CN1CCN(C(=O)c2cccc3c(NCCc4c[nH]c5ccccc45)c4ccccc4nc23)CC1`, the Activity in [1] was 10%; in assay [2], 27%; in [5], 21%; in [6], 17%; in [7], 7%; in assay [8], 32%. Also, the Activity in assay [16] was determined as 32%; in assay [17] it was 29%; in assay [18] it was 23%; in assay [12] it was 47%; in assay [13], 56%; in [15], 83%. For the same compound, the figures for the half-maximal inhibitory concentration (IC50) in assay [4] and in [9] were 4 µM and 10 µM, respectively.
For `CCN(CC)C(=O)c1ccc2c(NCCc3c[nH]c4ccccc34)c3ccccc3nc2c1`, the Activity in assay [1] turned out to be 20%; in assay [19] it was 40%; in assay [20] it was 17%; in assay [5], 18%; in assay [6], 16%; in [7], 4%. Besides, the Activity in assay [8] is 32%; in [12], 50%; in assay [13], 60%; in [21], 42%; in [15], 76%. In addition, the IC50 worked out at 11 µM in assay [4], 10 µM in [9] and 14 µM in assay [10].
As to `CN1CCN(C(=O)c2ccc3c(NCCc4c[nH]c5ccccc45)c4ccccc4nc3c2)CC1`, the Activity in [1] was 12%; in [2] it was 26%; in assay [19] it was 44%; in [20], 34%; in assay [5], 20%; in assay [6], 24%. The Activity is 7% in [7]; 29% in assay [8]; 51% in assay [12]; 50% in [13]; 20% in assay [21]; 81% in assay [15]. Besides, the IC50 in assay [4] turned out to be 6 µM; in [9], 8 µM; in assay [10], 12 µM.
